The text below walks through data of ChEMBL document CHEMBL1124882, “Synthesis and evaluation of 1,2,2-tris(sulfonyl)hydrazines as antineoplastic and trypanocidal agents” (1990).

The term T/C denotes the result in the treated group divided by that in the control group, in per cent.

The test system of test [1] is L1210. The test is described as follows: Evaluated for average percent change in body weight from onset to termination of therapy against L1210 Leukemia cells in mice after 150 mg/kg dose administration. The class given is functional, Mus musculus. The method in brief:
(§1)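 Recipient mice each received 0.1 mL of suspension containing 10⁶ L1210 cells. The line was kept in RPMI 1640 with 10% FBS and was re-passaged i.p. in CD2F1 donor mice every 8 weeks. Drug was given i.p. in DMSO (≤0.025 mL) once daily for 6 consecutive days, starting 24 h after implantation. Groups held 5–10 mice, with vehicle controls. Value is average % body-weight change from onset to end of therapy.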

The species entered for test [2] is Mus musculus. Description: Effect of aging of compound on the activity after 0 min. The class given is functional. Summed up: (§2)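 Compound, 1 M stock in DMSO, diluted 100 µL into 9.9 mL 200 mM potassium phosphate pH 7.6 at 37 °C; aliquots taken at timed intervals and injected ip (20 µL/g, effective initial dose 0.2 mmol/kg) into female CD-1 mice infected ip with 10⁶ T. rhodesiense Y Tat 1.1, 3 days post-infection; 3–4 mice/group; read-out days survived beyond vehicle controls.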

For test [3], the species on record is Mus musculus. The test is described as follows: Effect of aging of compound on the activity after 100 min. The class given is functional. Summed up:
as §2

The species entered for test [4] is Mus musculus. Description: Effect of aging of compound on the activity after 200 min. The class given is functional. The method in brief: as §2
Test [5] is filed under the species Mus musculus. Description: (§3) Percentage of mice survived after 60 days of treatment with the compound was determined. The class given is functional. Summed up:
(§4)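 Mice implanted ip with 10⁶ L1210 leukemia cells (also P388 leukemia and Sarcoma 180); drug given ip in DMSO (≤0.025 mL) once daily for 6 consecutive days from 24 h after implantation, or as single dose; groups of five; vehicle controls. %T/C = mean survival treated/control ×100, excluding 60-day survivors, which are reported separately; weight change from onset to end of therapy used as toxicity.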

Test [6] relates to L1210. Described as §3. In kind it is functional, Mus musculus. The arrangement: concentration or dose not given beside the values. Summed up: as §4
Test [7] has as its system L1210. Description: Average survival time of treated group / control group x(100) was determined. In kind it is functional, Mus musculus. The method in brief:
as §4

In test [8] the test system is L1210. Description: Evaluated for average percent change in body weight from onset to termination of therapy against L1210 Leukemia cells in mice after 200 mg/kg dose administration. The class given is functional, Mus musculus. The method in brief: as §1
The test system of test [9] is L1210. The test is described as follows: Evaluated for average percent change in body weight from onset to termination of therapy against L1210 Leukemia cells in mice after 15 mg/kg dose administration. In kind it is functional, Mus musculus. Summed up: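 Mice were implanted with 10⁶ L1210 cells in 0.1 mL, from a line kept in culture and passaged in CD2F1 donor mice. A single i.p. dose was given in DMSO (≤0.025 mL). Groups held 5–10 mice, with vehicle-treated tumor-bearing controls. Read-out is average percent body-weight change from onset to termination of therapy, used as the toxicity index.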

Test [10] deals with L1210. The test is described as follows: Evaluated for average percent change in body weight from onset to termination of therapy against L1210 Leukemia cells in mice after 40 mg/kg dose administration. The class given is functional, Mus musculus. The method in brief:
as §1

Test [11] concerns L1210. The test is described as follows: Evaluated for average percent change in body weight from onset to termination of therapy against L1210 Leukemia cells in mice after 60 mg/kg dose administration. The class given is functional, Mus musculus. The method in brief: as §1
The test system of test [12] is L1210. The test is described as follows: Evaluated for average percent change in body weight from onset to termination of therapy against L1210 Leukemia cells in mice after 100 mg/kg dose administration. The class given is functional, Mus musculus. Summed up:
as §1

Regarding `CN(N(S(C)(=O)=O)S(C)(=O)=O)S(C)(=O)=O`, the Change in weight in the test on L1210 [1] is -7.7%. Besides, the results for the “Mean increase in survival” value in the test listed under Mus musculus [2], in the test listed under Mus musculus [3] and in the test filed under Mus musculus [4] were 6.3 days, 3.7 days and 1.2 days, respectively. The same molecule displayed a Survival in the test listed under Mus musculus [5] of 0%.

In the test on L1210 [6], `CS(=O)(=O)N(CCBr)N(S(C)(=O)=O)S(C)(=O)=O` gave a Survival of 0%. Moreover, in the test with L1210 [1], the Change in weight is -2%.

`CS(=O)(=O)N(N(CCCl)S(=O)(=O)c1ccccc1)S(C)(=O)=O` displayed a Survival with L1210 [6] of 40%. Also, in the test with L1210 [1], the Change in weight came out at 0.5%.

For the molecule `CS(=O)(=O)N(CCI)N(S(C)(=O)=O)S(C)(=O)=O`, the Survival in the test with L1210 [6] worked out at 0%. Moreover, the Change in weight in the test on L1210 [1] is 8%. For the same molecule, the T/C in the test with L1210 [7] is 110%.

In the test on L1210 [6], `CS(=O)(=O)N(N(CCCl)S(=O)(=O)c1ccc(Cl)cc1)S(C)(=O)=O` had a Survival of 60%. For the same molecule, the Change in weight in the test with L1210 [8] is on record as -3.4%.

Consider `CS(=O)(=O)NN(CCCl)S(C)(=O)=O` [VPN-4090CE], for which, in the test on L1210 [6], the Survival was 40%. In the test on L1210 [9], the Change in weight is recorded as -3.3%. In addition, in the test with L1210 [7], the T/C is listed as 130%.

As for `CN(NS(C)(=O)=O)S(C)(=O)=O`, in the test on L1210 [10], the Change in weight is -5.8%. Moreover, in the test on L1210 [6], the Survival is recorded as 0%. Moreover, the T/C with L1210 [7] came to 180%.

`Cc1ccc(S(=O)(=O)N(CCCl)N(S(C)(=O)=O)S(C)(=O)=O)cc1` returned a Survival in the test with L1210 [6] of 60%. In addition, the Change in weight in the test with L1210 [1] is reported as -12%. In addition, in the test with L1210 [7], the T/C was 210%.

For `CS(=O)(=O)N(CCCl)N(S(C)(=O)=O)S(C)(=O)=O`, the Change in weight in the test on L1210 [11] was -7.2%. Further, the Survival in the test on L1210 [6] is 100%.

Consider `CS(=O)(=O)OCCN(N(S(C)(=O)=O)S(C)(=O)=O)S(C)(=O)=O`, for which the Survival with L1210 [6] came to 0%. Also, in the test with L1210 [12], the Change in weight is -4.2%.

In the case of `CS(=O)(=O)N(N(CCCl)S(=O)(=O)c1ccc(Br)cc1)S(C)(=O)=O`, the Survival in the test on L1210 [6] was found to be 60%. For the same molecule, the Change in weight in the test with L1210 [1] was 0.9%.

Take `COc1ccc(S(=O)(=O)N(CCCl)N(S(C)(=O)=O)S(C)(=O)=O)cc1`: in the test on L1210 [6], the Survival is given as 100%. The Change in weight in the test with L1210 [8] is on record as 5.9%.
